From PubChem
TRPC4 agonist – TRPC4 (mouse) channel activation. HEK293 TRPC4beta/mu-opioid, Fluo4 calcium fluorescence; stronger effect = higher value. AID 2237. Q9QUQ5. B-score at 10 µM. 310,000 tested, 0.49% active;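 active = B-score above 5 SD of library B-scores, and initial fluorescence ratio not above library mean plus 5 SD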;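 note: positive B-score marks a calcium rise read as TRPC4 activation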
Target sequence (Q9QUQ5 whole entry, looked up): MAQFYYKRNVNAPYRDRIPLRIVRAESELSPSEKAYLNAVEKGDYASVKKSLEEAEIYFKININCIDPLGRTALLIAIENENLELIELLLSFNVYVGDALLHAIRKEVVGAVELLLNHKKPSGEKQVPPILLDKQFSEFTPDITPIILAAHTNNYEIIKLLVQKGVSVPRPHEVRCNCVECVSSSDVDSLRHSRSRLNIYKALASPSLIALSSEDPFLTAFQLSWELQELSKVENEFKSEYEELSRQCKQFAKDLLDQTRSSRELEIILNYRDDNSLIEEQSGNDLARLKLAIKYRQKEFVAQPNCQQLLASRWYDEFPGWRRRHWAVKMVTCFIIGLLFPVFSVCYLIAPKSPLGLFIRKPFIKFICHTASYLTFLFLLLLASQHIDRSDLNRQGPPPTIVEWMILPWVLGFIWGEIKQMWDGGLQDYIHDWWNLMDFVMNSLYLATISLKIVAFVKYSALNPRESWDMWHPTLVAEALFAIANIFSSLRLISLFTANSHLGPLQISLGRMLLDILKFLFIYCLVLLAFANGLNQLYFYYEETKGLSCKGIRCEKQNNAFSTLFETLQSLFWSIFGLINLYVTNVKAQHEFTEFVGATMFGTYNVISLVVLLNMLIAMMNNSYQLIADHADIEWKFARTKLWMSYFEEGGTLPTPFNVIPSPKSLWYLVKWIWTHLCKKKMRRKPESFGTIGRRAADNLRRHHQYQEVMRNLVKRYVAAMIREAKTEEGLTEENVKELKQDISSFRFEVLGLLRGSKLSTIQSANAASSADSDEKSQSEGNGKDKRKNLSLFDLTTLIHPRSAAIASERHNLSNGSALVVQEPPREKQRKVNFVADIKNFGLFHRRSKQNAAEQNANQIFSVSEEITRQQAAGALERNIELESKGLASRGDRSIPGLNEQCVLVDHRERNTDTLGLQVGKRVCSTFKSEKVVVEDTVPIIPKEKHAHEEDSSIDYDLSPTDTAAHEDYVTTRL
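Assay system: HEK293 stable line with TRPC4beta plus mu-opioid receptor. Times: dye 45 min RT, read 110 s. Measured by: kinetic Fluo4 calcium fluorescence. Measure: B score of integrated ratio. Controls: assay buffer as low control, maximal DAMGO as high control.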
TRPC4 potent – allosteric potentiators of mouse TRPC4 channel; 310,000 tested, 0.42% active; Q9QUQ5; HEK293 TRPC4beta/mu-opioid, DAMGO EC20, Fluo-4 Ca2+ flux; stronger effect = higher value; B-score at 10 µM;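 active = B-score of calcium response area above 5 SD of library B-scores, with initial fluorescence ratio within 5 SD of library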
TRPC6 activator – activators of mouse TRPC6 channel; HEK293-TRPC6 membrane potential dye fluorescence; stronger effect = higher value; B-score at 10 µM; 310,000 tested, 0.13% active;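 active = B-score of the integrated fluorescence ratio above library mean plus 3 SD, and starting fluorescence ratio within library mean plus 5 SD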;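 note: higher score means more depolarization so channel activation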
TRPC4 block – inhibitors of mouse TRPC4 channel; AID 2247; HEK293 TRPC4beta/mu-opioid, DAMGO-evoked Fluo4 calcium flux; stronger effect = lower value; B-score at 10 µM; 300,000 tested, 0.39% active;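 active = B-score over 3 SD under the library average, no early fluorescence shift, positive overall ratio signal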
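material = TRPC4beta/mu-opioid receptor HEK293 cell line | probe or stimulus = sequential submaximal and maximal DAMGO stimulation | compound dosing = one concentration per compound | measured by = Fluo4 Ca2+ flux fluorescence | evaluation = integrated fluorescence ratio relative to baseline, converted to per-well B score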
TRPC6 inhibitor – mouse TRPC6 channel inhibition; Q61143; HEK293-TRPC6, membrane potential dye, ACh-evoked depolarization; stronger effect = lower value; B-score at 10 µM; 310,000 tested, 1.1% active; AID 2553;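 active = B-score under library mean minus 3 SD, initial fluorescence not abnormally high, positive integrated signal ratio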;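 note: B-score derived from integrated fluorescence ratio over the kinetic read; more negative B-score means stronger inhibition of depolarization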
TRPC4 sel inh 2 – mouse TRPC4 off-target activity of TRPC6 inhibitors, second screen | shares compounds with TRPC6 inhibitor | HEK293 TRPC4/MOR, membrane potential dye fluorescence; channel activated by saturating DAMGO dose | inhibition, % at 10 µM | 920 tested, 42% active | AID 2776;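 active = compounds whose fluorescence signal differed from control wells by over 3 SD, either direction, in both duplicate plates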
TRPC4 spec – selectivity of TRPC6 inhibitors: effect on mouse TRPC4; shares compounds with TRPC6 inhibitor; HEK293 TRPC4/mu-opioid, membrane potential fluorescence; activity change, negative = inhibition, % at 10 µM; 920 tested, 61% active; AID 2777;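 active = rise or fall in signal beyond 3 SD of buffer-only wells in both replicate plates, either sign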;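 note: integrated kinetic ratio of fluorescence range over baseline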
HEK293 MPD ctr 2-1 – second counter-screen for TRPC6 inhibitors: parental HEK293 cells | shares compounds with TRPC6 inhibitor | parental HEK293 membrane potential dye fluorescence; maximal acetylcholine challenge after compound addition | signal change vs control, % at 10 µM | AID 2779 | 920 tested, 31% active;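 active = membrane potential signal moving either way by over 3 SD of the maximum-effect control, in both duplicate plates, meaning non-specific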
HEK293 MPD ctr-1 – checks TRPC6 inhibitor effects in parental HEK293 cells. shares compounds with TRPC6 inhibitor. parental HEK293 membrane potential dye fluorescence. membrane potential signal change, % at 10 µM. 920 tested, 60% active. AID 2780;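 active = membrane potential signal shifting up or down by more than 3 SD of buffer-only wells, on both duplicate plates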
HEK293 MPD ctr-2 – checks TRPC6 modulator effects in parental HEK293 cells | 2,400 tested, 51% active | shares compounds with TRPC6 inhibitor | membrane potential signal change, % at 10 µM | membrane potential dye fluorescence;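 active = membrane potential signal moves up or down beyond 5 SD from buffer-only wells, on both duplicate plates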
HEK293 MPD ctr 2-2 – second counter-screen for TRPC6 modulators: effect in parental HEK293 cells | shares compounds with TRPC6 inhibitor | membrane potential dye fluorescence; after compound, maximal acetylcholine stimulation | inhibition, % at 10 µM | 2,400 tested, 14% active | AID 488926;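 active = membrane potential signal drops by more than 5 SD from the mean control signal, in both duplicate plates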
TRPC4/MOR mod – mouse TRPC4 off-target activity of TRPC6 modulators; shares compounds with TRPC6 inhibitor; HEK293 TRPC4/mu-opioid, membrane potential fluorescence; 2,400 tested, 69% active; percent change from control (negative = decrease, positive = increase), % at 10 µM;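 active = membrane potential signal moved up or down beyond 5 SD of buffer control wells, in both duplicate plates, actives on both sides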
TRPC4 ctr inh 2 – second check of whether TRPC6 modulators also affect mouse TRPC4; shares compounds with TRPC6 inhibitor; HEK293 TRPC4/mu-opioid, membrane potential dye fluorescence; stimulated with maximal-effect DAMGO; inhibition, % at 10 µM; 2,400 tested, 55% active;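 active = drop in membrane potential signal beyond 5 SD of the control wells in both duplicate plates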;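 note: TRPC4 counter screen for TRPC6 hits run under conditions tuned for TRPC6 not TRPC4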
TRPC6 inh conf – mouse TRPC6 inhibitor confirmation; shares compounds with TRPC6 inhibitor; HEK293-TRPC6, membrane potential dye, ACh-evoked depolarization; inhibition, % at 10 µM; 3,300 tested, 43% active;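 active = fluorescence ratio falls more than 5 SD below the full-stimulation control mean, in both duplicate runs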;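 note: integrated fluorescence ratio of peak minus minimum over baseline after agonist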
TRPC6 act conf – confirmation of mouse TRPC6 activators | activation, % at 10 µM | 2,800 tested, 11% active | HEK293-TRPC6 membrane potential dye fluorescence, FDSS | shares compounds with TRPC6 inhibitor;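 active = ratio signal rise beyond 5 SD above unstimulated control wells' mean, seen in both duplicate runs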
Of the large screens only hits and unclear results are named; the others gave an inactive call (follow-up assays come after a bar, where shown). Most compounds without a hit are left out; they make up all but 2.3% or so of the library.

Cc1ccc(NC(=O)CSCC(=O)Nc2ccc(N3CCOCC3)c(Cl)c2)cc1	TRPC6 inhibitor -5.7 | HEK293 MPD ctr-2 inactive | HEK293 MPD ctr 2-2 inactive | TRPC4/MOR mod inactive | TRPC4 ctr inh 2 inactive | TRPC6 inh conf inactive | TRPC6 act conf inactive
CC1CCCN(C(=O)C2COc3ccccc3O2)C1 (configuration not stated)	TRPC6 inhibitor -5 | HEK293 MPD ctr-2 inactive | HEK293 MPD ctr 2-2 inactive | TRPC4/MOR mod 8.5% | TRPC4 ctr inh 2 inactive | TRPC6 inh conf 49%
Cc1cc(N(CCO)CCO)ccc1N=Nc1cc(F)ccc1F	TRPC6 inhibitor -7 | TRPC4 sel inh 2 62% | TRPC4 spec -22% | HEK293 MPD ctr 2-1 inactive | HEK293 MPD ctr-1 -454% | TRPC6 inh conf 63% | TRPC6 act conf inactive
COc1cccc(OCC(O)CN2CCC(CN3C(=O)c4cccc5cccc(c45)C3=O)CC2)c1 (configuration not stated)	TRPC6 inhibitor -10 | TRPC4 sel inh 2 62% | TRPC4 spec -14% | HEK293 MPD ctr 2-1 inactive | HEK293 MPD ctr-1 -138% | TRPC6 inh conf inactive | TRPC6 act conf inactive
CN1CCCCc2c1nc1ccccc1c2N (tested in a mixture with another compound)	TRPC4 block -7, TRPC6 inhibitor -8.6 | TRPC4 sel inh 2 4.5% | TRPC4 spec -18.8% | HEK293 MPD ctr 2-1 inactive | HEK293 MPD ctr-1 -251.5% | TRPC6 inh conf 86.6% | TRPC6 act conf inactive
CCOc1ccc(-n2c(-c3ccc(Cl)cc3)c[n+]3c2SCC3)cc1	TRPC4 block -6, TRPC6 inhibitor -7.3 | HEK293 MPD ctr-2 -71% | HEK293 MPD ctr 2-2 80% | TRPC4/MOR mod inactive | TRPC4 ctr inh 2 36% | TRPC6 inh conf 42% | TRPC6 act conf inactive
CC(=O)c1ccc(N2CCN(C(=O)CCC(=O)Nc3ccc4nc(N5CCN(C)CC5)cc(C)c4c3)CC2)cc1	TRPC6 activator 13.1 | HEK293 MPD ctr-2 inactive | HEK293 MPD ctr 2-2 inactive | TRPC4/MOR mod 16.0% | TRPC4 ctr inh 2 inactive | TRPC6 inh conf inactive | TRPC6 act conf inactive
CN(C)c1ccc(C(=O)N/N=C/c2ccccn2)cc1	TRPC6 inhibitor -6.6 | HEK293 MPD ctr-2 -159% | HEK293 MPD ctr 2-2 inactive | TRPC4/MOR mod -28% | TRPC4 ctr inh 2 36% | TRPC6 inh conf inactive | TRPC6 act conf inactive
Cc1cccc(C)c1NC(=O)Cn1c(=O)n(CCCC(=O)NC2CCN(Cc3ccccc3)CC2)c(=O)c2ccccc21	none
Cc1cc(N2CCCC2)nc2ccc(NC(=S)NCCCN3CCC(C)CC3)cc12	TRPC6 inhibitor -7.2 | TRPC4 sel inh 2 76% | TRPC4 spec -14% | HEK293 MPD ctr 2-1 18% | HEK293 MPD ctr-1 -192% | TRPC6 inh conf inactive | TRPC6 act conf inactive
CNC(=S)N1N=C(c2ccc(C)cc2)CC1c1ccc(OC)cc1 (configuration not stated)	none
CC1(C)Oc2ccc3ccc(=O)oc3c2/C(=C/NNC(N)=S)C1=O	none
Cc1ccsc1C(=O)N1CCCC(N(C)Cc2ccccc2)C1 (configuration not stated)	none
NC(=S)NC(c1ccccc1)c1ccncc1 (configuration not stated)	none
CCOC(=O)c1c(CNc2ccncc2)n(C)c2cc(Br)c(O)cc12	TRPC6 inhibitor -8.3 | TRPC4 sel inh 2 70% | TRPC4 spec -27% | HEK293 MPD ctr 2-1 -46% | HEK293 MPD ctr-1 -370% | TRPC6 inh conf 60% | TRPC6 act conf inactive
Cc1cc(C)n(-c2nc(SCCN(C)C)c3c4c(sc3n2)CCCC4)n1	TRPC4 agonist 95, TRPC6 inhibitor -6.1 | HEK293 MPD ctr-2 inactive | HEK293 MPD ctr 2-2 inactive | TRPC4/MOR mod inactive | TRPC4 ctr inh 2 72% | TRPC6 inh conf 46% | TRPC6 act conf inactive
COc1ccc(OC)c(CN2CCN(C(=O)c3ccc(F)cc3)CC2)c1	none
S=c1[nH]nc(-c2ccccc2)n1Cc1ccccc1	none
CC1(C)S[C@@H]2[C@H](NC(=O)C(NC(=O)N3CCNC3=O)c3ccccc3)C(=O)N2[C@H]1C(=O)O (some centres not stated)	none
CCCCC(=O)NC(c1ccc(Cl)cc1Cl)c1ccc2cccnc2c1O (configuration not stated)	TRPC6 inhibitor -5.17 | HEK293 MPD ctr-2 -154.0% | HEK293 MPD ctr 2-2 inactive | TRPC4/MOR mod -29.5% | TRPC4 ctr inh 2 inactive | TRPC6 inh conf inactive | TRPC6 act conf inactive
COc1ccccc1C(=O)Nc1nc(C)cc(C)n1	none
CCN1CCN(c2ccc(S(=O)(=O)N3CCCCC3)cc2NC(=O)/C=C/c2cccc(OC)c2OC)CC1	none
O=c1[nH]c2ccc(NCc3ccc(OCc4ccccc4Cl)cc3)cc2[nH]1	none
Cc1cc(C)c2nc(N3CCN(C(=O)c4cccs4)CC3)sc2c1	TRPC6 inhibitor -6.5 | HEK293 MPD ctr-2 inactive | HEK293 MPD ctr 2-2 inactive | TRPC4/MOR mod inactive | TRPC4 ctr inh 2 inactive | TRPC6 inh conf inactive | TRPC6 act conf inactive
